Reference: article PMC3873039 (Anti-Cancer Agents in Medicinal Chemistry, 2013)

Assays:
[1] = tested on: JURKAT; test: Cell cycle analysis, propidium iodide flow cytometry; assay type: cell-based, human; settings: IC50 dose, 24 h, p<0.05
Method in brief: (§1)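 Seeded at 0.5 x 10^6 cells per well in 12-well plates and treated 24 h at the IC50 concentration of each test compound from CellTiter-Glo. Cells were pelleted (400 g, 5 min), PBS-washed and fixed in 80% ethanol overnight at -20 °C. Staining used 50 µg/mL PI plus RNase overnight at 4 °C.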

[2] = tested on: JURKAT; test: Hoechst 33342 nuclear morphological analysis of apoptosis; assay type: cell-based; settings: Homo sapiens, 24 h, read-out: AP50 (50% induction of apoptosis), Hoechst 33342 staining (Hoe)
Method in brief: (§2)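 Seeded at 0.5 x 10⁶ cells/well in 12-well plates and treated 24 h. Cells were pelleted (400 g, 5 min, 4 °C), washed in PBS, fixed in 4% paraformaldehyde, cytospun, air-dried, then stained with 10 μg/ml Hoechst 33342 for 10 min in the dark. Fluorescence microscopy: 200 cells counted, scored by condensed/intense nuclei, shrinkage, blebbing and apoptotic bodies. % apoptotic nuclei calculated. AP50 = concentration giving 50% apoptotic cells.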

[3] = tested on: non-tumor progenitor cells (CD34+); test: Cell cycle analysis, propidium iodide flow cytometry; assay type: cell-based; settings: 24 h, within the IC50 ranges used to treat the leukemic cell lines
[4] = tested on: HL60; test: Hoechst 33342 nuclear morphological analysis of apoptosis; assay type: cell-based; settings: Homo sapiens, HL-60, 24 h, read-out: AP50 (50% induction of apoptosis), Hoechst 33342 staining (Hoe)
Method in brief: as §2

[5] = tested on: U937; test: Cell cycle analysis, propidium iodide flow cytometry; assay type: cell-based, human; settings: U937, IC50 dose, 24 h; vehicle control G2/M = 19.1%
Method in brief: as §1

[6] = tested on: THP-1; test: Hoechst 33342 nuclear morphological analysis of apoptosis; assay type: cell-based; settings: Homo sapiens, THP-1, 24 h, read-out: AP50 (50% induction of apoptosis), Hoechst 33342 staining (Hoe)
Method in brief: as §2

[7] = tested on: JURKAT; test: NucView caspase 3 activity assay by flow cytometry; assay type: cell-based, human; settings: 24 h
Method in brief: (§3)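 Seeded at 0.5 x 10⁶ cells/well and treated 24 h, with series of 0–50 or 0–250 µM depending on compound. Normalized to vehicle (0% apoptosis). Mean ± STD, three independent experiments in triplicate. One-way ANOVA/Tukey, p<0.05. AP50 = concentration giving 50% apoptotic cells.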

[8] = tested on: THP-1; test: CellTiter-Glo luminescent cell viability assay; assay type: cell-based, human; settings: THP-1, 24 h, doses 0, 2, 10, 50, 250, 500 µM, p<0.05
Method in brief: (§4)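 Cells grown in RPMI 1640 with 10% FBS, 1.5 mM L-glutamine and penicillin/streptomycin at 37 °C, 5% CO2. Seeded at 2.5 x 10³ cells/well and exposed 24 h to ethanol-dissolved test compound (0, 2, 10, 50, 250, 500 µM) with 0.1% ethanol vehicle. ATP luminescence normalized to vehicle (100%). IC50 taken from linear regression. Lowest significant dose set by one-way ANOVA/Tukey, p<0.05. Triplicates, three independent experiments.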

[9] = tested on: HL60; test: Cell cycle analysis, propidium iodide flow cytometry; assay type: cell-based, human; settings: HL60, IC50 dose, 24 h; vehicle control G0/G1 = 56.8%
Method in brief: as §1

[10] = tested on: KG1a; test: Hoechst 33342 nuclear morphological analysis of apoptosis; assay type: cell-based; settings: Homo sapiens, KG-1a, 24 h, read-out: AP50 (50% induction of apoptosis), Hoechst 33342 staining (Hoe)
Method in brief: as §2

[11] = tested on: HL60; test: NucView caspase 3 activity assay by flow cytometry; assay type: cell-based, human
Method in brief: as §3

[12] = tested on: U937; test: CellTiter-Glo luminescent cell viability assay; assay type: cell-based, human; settings: U937, 24 h, doses 0, 2, 10, 50, 250, 500 µM, p<0.05
Method in brief: as §4

[13] = tested on: MOLT-3; test: CellTiter-Glo luminescent cell viability assay; assay type: cell-based, human; settings: MOLT-3, 24 h, doses 0, 2, 10, 50, 250, 500 µM, p<0.05
Method in brief: as §4

[14] = tested on: KG1a; test: NucView caspase 3 activity assay by flow cytometry; assay type: cell-based, human; settings: 24 h
Method in brief: as §3

[15] = tested on: MOLT-3; test: NucView caspase 3 activity assay by flow cytometry; assay type: cell-based, human
Method in brief: as §3

[16] = tested on: CCRF-CEM; test: Cell cycle analysis, propidium iodide flow cytometry; assay type: cell-based, human; settings: IC50 dose, 24 h, vehicle control S = 47.2%
Method in brief: as §1

[17] = tested on: non-tumor cells (CD34+); test: NucView caspase 3 activity assay by flow cytometry; assay type: cell-based; settings: 24 h
[18] = tested on: K562; test: CellTiter-Glo luminescent cell viability assay; assay type: cell-based, human; settings: K562, 24 h, doses 0, 2, 10, 50, 250, 500 µM, p<0.05
Method in brief: as §4

[19] = tested on: CCRF-CEM; test: NucView caspase 3 activity assay by flow cytometry; assay type: cell-based, human; settings: 24 h
Method in brief: as §3

[20] = tested on: non-tumor cells (CD34+); test: Hoechst 33342 nuclear morphological analysis of apoptosis; assay type: cell-based; settings: 24 h, read-out: AP50 (50% induction of apoptosis), Hoechst 33342 staining (Hoe)
Method in brief: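 CD34+ cells treated 24 h across the IC25–IC50 range, then pelleted (400 g, 4 °C) and fixed in 4% paraformaldehyde/PBS. Cytospins were air-dried and stained with 10 μg/ml Hoechst 33342 for 10 min in the dark, then viewed by fluorescence microscopy. 200 cells were scored per sample as % apoptotic nuclei (shrinkage, blebbing, chromatin condensation, apoptotic bodies). AP50 = concentration giving 50% apoptosis.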

[21] = tested on: MOLT-3; test: Hoechst 33342 nuclear morphological analysis of apoptosis; assay type: cell-based; settings: Homo sapiens, MOLT-3, 24 h, read-out: AP50 (50% induction of apoptosis), Hoechst 33342 staining (Hoe)
Method in brief: as §2

[22] = tested on: U937; test: NucView caspase 3 activity assay by flow cytometry; assay type: cell-based, human
Method in brief: as §3

O=c1c(O)c(-c2ccc(O)c(O)c2)oc2cc(O)cc(O)c12 [Quercetin]
Phase of cell cycle accumulation [1]: S-phase
EC50 [2]: 25 µM
Cell cycle arrest in non-tumour control cells [3]: No Arrest <50µM
EC50 [4]: 50 µM
Percentage of cells in G2/M phase of cell cycle (significant accumulation) [5]: G2/M =25%
EC50 [6]: > 500 µM
EC50 ([7]; Homo sapiens, Jurkat, read-out: AP50 (50% induction of apoptosis), Caspase 3 activity assay (C3)): 19 µM
The lowest dose of polyphenols at which there was a significant induction of apoptosis compared to the vehicle control ([7]; JURKAT, caspase 3 activity, p<0.05): 2 µM
The lowest dose of polyphenols at which there was a significant inhibition of cell proliferation compared to the vehicle control [8]: 2 µM
Percentage of cells in G0/G1 phase of cell cycle (significant accumulation) [9]: G0/G1 =66.2%
EC50 [10]: 125 µM
The lowest dose of polyphenols at which there was a significant induction of apoptosis compared to the vehicle control ([11]; HL60, caspase 3 activity, 24 h, p<0.05): 10 µM
EC50 ([11]; Homo sapiens, HL-60, 24 h, read-out: AP50 (50% induction of apoptosis), Caspase 3 activity assay (C3)): 50 µM
The lowest dose of polyphenols at which there was a significant inhibition of cell proliferation compared to the vehicle control [12]: 2 µM
The lowest dose of polyphenols at which there was a significant inhibition of cell proliferation compared to the vehicle control [13]: 2 µM
EC50 ([14]; Homo sapiens, KG-1a, read-out: AP50 (50% induction of apoptosis), Caspase 3 activity assay (C3)): > 50 µM
The lowest dose of polyphenols at which there was a significant induction of apoptosis compared to the vehicle control ([14]; KG1a, caspase 3 activity, p<0.05): 10 µM
EC50 ([15]; Homo sapiens, MOLT-3, 24 h, read-out: AP50 (50% induction of apoptosis), Caspase 3 activity assay (C3)): 50 µM
The lowest dose of polyphenols at which there was a significant induction of apoptosis compared to the vehicle control ([15]; MOLT-3, caspase 3 activity, 24 h, p<0.05): 10 µM
Percentage of cells in S phase of cell cycle (significant accumulation) [16]: S = 51.4%
EC50 ([17]; read-out: AP50 (50% induction of apoptosis), Caspase 3 activity assay (C3)): > 50 µM
The lowest dose of polyphenols at which there was a significant induction of apoptosis compared to the vehicle control ([17]; CD34+ non-tumour control cells, caspase 3 activity, p<0.05): 50 µM
The lowest dose of polyphenols at which there was a significant inhibition of cell proliferation compared to the vehicle control [18]: 2 µM
EC50 ([19]; Homo sapiens, read-out: AP50 (50% induction of apoptosis), Caspase 3 activity assay (C3)): 50 µM
The lowest dose of polyphenols at which there was a significant induction of apoptosis compared to the vehicle control ([19]; caspase 3 activity, p<0.05): 2 µM
EC50 [20]: > 500 µM
EC50 [21]: 50 µM
EC50 ([22]; Homo sapiens, U-937, 24 h, read-out: AP50 (50% induction of apoptosis), Caspase 3 activity assay (C3)): 50 µM
The lowest dose of polyphenols at which there was a significant induction of apoptosis compared to the vehicle control ([22]; U937, caspase 3 activity, 24 h, p<0.05): 2 µM
